Results taken from ChEMBL document CHEMBL1938251, “Synthesis and evaluation of potent and selective human V1a receptor antagonists as potential ligands for PET or SPECT imaging” (Bioorg Med Chem, 2012).

What was measured:
Vasopressin V2 receptor = Vasopressin V2 receptor (Homo sapiens, UniProt P30518); assay: Binding affinity to human vasopressin V2 receptor
Vasopressin V1a receptor = Vasopressin V1a receptor (Homo sapiens, UniProt P37288); assay: Displacement of [3H]arginine-vasopressin from human Vasopressin V1a receptor after 30 mins by liquid scintillation counter
[1] = Permeability of the compound at 25 ug/ml after 18 hrs by PAMPA-BBB assay
Vasopressin V1b receptor = target: T1, Vasopressin V1b receptor (Homo sapiens, UniProt P47901); assay: Binding affinity to human V1b receptor
T1 sequence (P47901 whole entry): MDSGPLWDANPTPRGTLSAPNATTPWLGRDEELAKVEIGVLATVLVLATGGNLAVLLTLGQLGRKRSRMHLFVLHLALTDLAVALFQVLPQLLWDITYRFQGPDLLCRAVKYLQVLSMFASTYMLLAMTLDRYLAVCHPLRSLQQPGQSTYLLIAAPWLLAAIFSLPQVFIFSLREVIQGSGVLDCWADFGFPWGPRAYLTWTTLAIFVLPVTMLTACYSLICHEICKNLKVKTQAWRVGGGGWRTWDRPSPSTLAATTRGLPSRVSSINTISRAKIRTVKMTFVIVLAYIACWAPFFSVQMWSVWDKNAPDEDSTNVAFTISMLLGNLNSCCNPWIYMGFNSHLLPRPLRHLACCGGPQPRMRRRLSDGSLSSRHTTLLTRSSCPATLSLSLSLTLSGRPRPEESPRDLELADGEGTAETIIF

[2] = Permeability of the compound at 5 mg/ml after 18 hrs by PAMPA-BBB assay; type: ADME; settings: in the assay text read “25 ug/ml” for “5 mg/ml”
Method in brief: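 PAMPA-BBB: DMSO stocks (5 mg/mL) diluted 200-fold into universal buffer pH 7.4, giving 25 μg/mL in the donor wells. The filter membrane was coated with porcine brain lipid in dodecane (20 mg/mL), with buffer pH 7.4 as acceptor. Plates stood undisturbed at room temperature for 18 h. Verapamil and theophylline served as high- and low-permeability standards. Pe was calculated by the Faller equation.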

Chain of Vasopressin V2 receptor (P30518 whole entry): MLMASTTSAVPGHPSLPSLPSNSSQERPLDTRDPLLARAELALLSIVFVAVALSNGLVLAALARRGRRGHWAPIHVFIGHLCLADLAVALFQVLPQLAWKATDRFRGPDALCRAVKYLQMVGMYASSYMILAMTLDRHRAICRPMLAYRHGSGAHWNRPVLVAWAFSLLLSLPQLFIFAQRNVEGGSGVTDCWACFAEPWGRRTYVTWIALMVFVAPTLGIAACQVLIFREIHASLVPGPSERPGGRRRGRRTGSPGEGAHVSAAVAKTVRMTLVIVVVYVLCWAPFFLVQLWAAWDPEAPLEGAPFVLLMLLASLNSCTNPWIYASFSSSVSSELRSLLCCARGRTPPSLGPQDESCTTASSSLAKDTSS
Chain of Vasopressin V1a receptor (P37288 whole entry): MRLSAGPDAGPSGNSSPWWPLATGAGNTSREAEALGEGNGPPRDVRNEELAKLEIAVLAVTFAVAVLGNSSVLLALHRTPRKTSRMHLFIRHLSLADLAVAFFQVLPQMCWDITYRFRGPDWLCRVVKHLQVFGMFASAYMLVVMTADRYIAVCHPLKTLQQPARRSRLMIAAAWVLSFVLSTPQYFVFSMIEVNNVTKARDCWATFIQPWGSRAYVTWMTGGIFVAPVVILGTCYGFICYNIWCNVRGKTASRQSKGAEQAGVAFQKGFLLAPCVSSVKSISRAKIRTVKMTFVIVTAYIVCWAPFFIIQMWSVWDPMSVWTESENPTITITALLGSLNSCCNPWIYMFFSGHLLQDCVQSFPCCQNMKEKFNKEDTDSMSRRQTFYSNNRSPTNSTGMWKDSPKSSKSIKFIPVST

Structure (SMILES)	Ki (Vasopressin V2 receptor)	Ki (Vasopressin V1a receptor)	permeability [1]	Ki (Vasopressin V1b receptor)	permeability [2]
C[C@@H](NC(=O)[C@@H](CC(=O)N1CCC(N2CCCCC2)CC1)N1C(=O)[C@@H](N2C(=O)OC[C@@H]2c2ccccc2)[C@H]1/C=C/c1cccc(F)c1)c1ccccc1	> 10000 nM	0.61 nM	5.3 ×10⁻⁶ cm/s	1150 nM	
C[C@@H](NC(=O)[C@@H](CC(=O)N1CCC(N2CCCCC2)CC1)N1C(=O)[C@@H](N2C(=O)OC[C@@H]2c2ccccc2)[C@H]1/C=C/c1cccc(I)c1)c1ccccc1	> 1000 nM			> 1000 nM	2.2 ×10⁻⁶ cm/s
Cc1cccc(/C=C/[C@@H]2[C@H](N3C(=O)OC[C@@H]3c3ccccc3)C(=O)N2[C@H](CC(=O)N2CCC(N3CCCCC3)CC2)C(=O)N[C@H](C)c2ccccc2)c1	> 10000 nM	0.63 nM	4.5 ×10⁻⁶ cm/s	1300 nM	
